# Data taken from ChEMBL document CHEMBL4811233, “Synthesis, Structure-Activity Relationships, and Antiviral Activity of Allosteric Inhibitors of Flavivirus NS2B-NS3 Protease” (J Med Chem, 2021).
# Experiments:
# [1] = target: Nonstructural protein 3 (Zika virus, UniProt A0A024AXB9); experiment: Inhibition Zika virus NS2B (47 to 95 residues)/NS3 (1 to 170 residues) protease expressed in Escherichia coli BL21 using 7-amino-4-methylcoumarin as substrate by fluorescence assay
# Procedure, shortened: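 Single-chain NS2B(47–95)–Gly4-Ser-Gly4–NS3(1–170) enzyme at 1 nM in 20 mM HEPES pH 7.3 with 0.05% Triton X-100. Compound (1 nM–10 µM, triplicate) is preincubated 10 min before adding Bz-Nle-Lys-Lys-Arg-AMC at 20 µM. Fluorescence (Ex 360/Em 460 nm) is read every 30 s. IC50 comes from dose-response fitting of initial velocities, 3 independent experiments with SD.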
# [2] = target: Genome polyprotein (West Nile virus, UniProt P06935); experiment: Inhibition West Nile virus NS3B/NS3 protease using 7-amino-4-methylcoumarin as substrate by fluorescence assay
# [3] = target: Genome polyprotein (dengue virus type 2, UniProt P29990); experiment: Inhibition Dengue serotype-2 NS3B/NS3 protease using 7-amino-4-methylcoumarin as substrate by fluorescence assay
# [4] = test system: U-87 MG; experiment: Cytotoxicity against human U87 cells assessed as inhibition of proliferation at 10 uM by MTT assay; format: cell-based; settings: u-87mg atcc
# [5] = test system: Vero; experiment: Cytotoxicity against African green monkey Vero cells assessed as inhibition of proliferation at 10 uM by MTT assay; format: cell-based; settings: chlorocebus sabaeus
# [6] = test system: Zika virus; experiment: Antiviral activity against Zika virus infected in human U87 cells assessed as reduction in infectious virus in supernatant by measuring infection of Vero cells preincubated with viral infected […] cells for 48 hrs and measured following infection of supernatants with Vero cells for 7 days by microscopy; format: functional; settings: U-87 MG
# Procedure, shortened: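 U87 cells (2×10^4/well, DMEM with 2% FBS monolayer) infected with ZIKV FLR strain (passage-3 stock) at MOI 0.01 for 1 h, then washed. Compound added in triplicate for 48 h at 37 °C. Supernatant half-log dilutions are titrated on Vero cells in quadruplicate for 7 days, with CPE read by microscopy plus MTT. EC68 is the half-log TCID50 reduction versus control; ≥2 independent experiments.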
# Sequence of Nonstructural protein 3 (A0A024AXB9 whole entry, the tested form may be a part): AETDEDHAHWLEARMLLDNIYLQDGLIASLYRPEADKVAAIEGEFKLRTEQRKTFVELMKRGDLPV
# Sequence of Genome polyprotein (West Nile virus, UniProt P06935) (P06935 1371-1501 limits assumed): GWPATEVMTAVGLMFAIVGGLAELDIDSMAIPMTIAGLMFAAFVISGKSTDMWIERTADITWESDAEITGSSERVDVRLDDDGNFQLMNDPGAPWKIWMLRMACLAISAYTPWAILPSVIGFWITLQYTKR
# Sequence of Genome polyprotein (West Nile virus, UniProt P06935) (P06935 1502-2120 limits assumed): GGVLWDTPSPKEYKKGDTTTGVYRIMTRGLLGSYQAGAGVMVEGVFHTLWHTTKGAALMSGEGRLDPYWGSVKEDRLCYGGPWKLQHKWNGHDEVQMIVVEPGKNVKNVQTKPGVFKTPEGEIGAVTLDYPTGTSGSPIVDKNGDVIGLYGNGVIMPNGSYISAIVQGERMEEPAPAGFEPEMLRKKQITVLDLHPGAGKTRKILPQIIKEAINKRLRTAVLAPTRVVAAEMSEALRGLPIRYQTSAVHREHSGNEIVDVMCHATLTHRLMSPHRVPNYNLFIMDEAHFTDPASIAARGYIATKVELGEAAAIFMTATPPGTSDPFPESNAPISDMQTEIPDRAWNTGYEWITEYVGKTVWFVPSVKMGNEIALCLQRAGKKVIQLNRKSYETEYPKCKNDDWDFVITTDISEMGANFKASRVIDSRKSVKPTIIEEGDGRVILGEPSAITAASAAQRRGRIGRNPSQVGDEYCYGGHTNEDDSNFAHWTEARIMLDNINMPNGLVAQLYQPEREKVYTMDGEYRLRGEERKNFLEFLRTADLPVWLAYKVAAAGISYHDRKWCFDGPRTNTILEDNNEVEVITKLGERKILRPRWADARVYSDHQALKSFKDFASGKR
# Sequence of Genome polyprotein (dengue virus type 2, UniProt P29990) (P29990 1346-1475 limits assumed): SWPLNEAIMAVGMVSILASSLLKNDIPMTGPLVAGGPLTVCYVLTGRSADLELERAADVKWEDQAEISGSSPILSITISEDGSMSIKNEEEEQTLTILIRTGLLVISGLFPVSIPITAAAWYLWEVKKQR
# Sequence of Genome polyprotein (dengue virus type 2, UniProt P29990) (P29990 1476-2093 limits assumed): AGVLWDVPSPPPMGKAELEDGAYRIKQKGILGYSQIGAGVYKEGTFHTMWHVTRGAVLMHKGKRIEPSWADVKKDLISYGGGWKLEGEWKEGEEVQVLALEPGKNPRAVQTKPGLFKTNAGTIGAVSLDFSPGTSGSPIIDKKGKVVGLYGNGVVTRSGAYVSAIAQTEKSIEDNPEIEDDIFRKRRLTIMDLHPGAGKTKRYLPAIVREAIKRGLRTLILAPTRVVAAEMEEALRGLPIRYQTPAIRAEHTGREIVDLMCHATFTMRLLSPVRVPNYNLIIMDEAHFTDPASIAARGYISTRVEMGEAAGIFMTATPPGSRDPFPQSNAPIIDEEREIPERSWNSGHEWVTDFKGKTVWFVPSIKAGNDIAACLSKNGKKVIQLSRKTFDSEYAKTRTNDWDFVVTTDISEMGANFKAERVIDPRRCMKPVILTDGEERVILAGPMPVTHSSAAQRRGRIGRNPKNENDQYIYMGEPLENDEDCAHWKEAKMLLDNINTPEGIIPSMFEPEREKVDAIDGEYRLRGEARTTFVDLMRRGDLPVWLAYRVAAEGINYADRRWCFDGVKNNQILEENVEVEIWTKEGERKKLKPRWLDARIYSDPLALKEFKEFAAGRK
SMILES,IC50 [1] [µM],also measured
NC(=O)c1ccc(-c2ncc(OCC3CCNCC3)nc2-c2ccc(-c3ccoc3)cc2)cc1F,2.3,–
c1cc(-c2ccc(-c3ncc(OCC4CCNCC4)nc3-c3ccc(-c4ccsc4)cc3)cc2)cs1,1.4,IC50 [2]: 6.6 µM; IC50 [3]: 3.6 µM
ONCc1ccc(-c2ncc(OCCC3CCNCC3)nc2-c2ccc(CNO)cc2)cc1,1.6,IC50 [2]: 3.2 µM; IC50 [3]: 3.8 µM
CC(C)(C)C(=O)OCc1ccc(-c2ncc(OCC3CCNCC3)nc2-c2ccc(COC(=O)C(C)(C)C)cc2)cc1,9.8,IC50 [2]: 20 µM; IC50 [3]: 13.4 µM
Cc1cc(-c2ccoc2)ccc1-c1nc(OCC2CCNCC2)cnc1-c1ccc(CN)cc1,17.1,Activity [4]: Non-Toxic; Activity [5]: Non-Toxic
NCCCOc1cnc(-c2ccc(CN)cc2)c(-c2ccc(-c3ccoc3)cc2)n1,1.3,–
NCc1ccc(-c2nc(N3CCC[C@@H](N)C3)c3nccn3c2-c2ccc(CN)cc2)cc1,3.5,–
CC(=O)NCc1ccc(-c2ncc(OCC3CCNCC3)nc2-c2ccc(CNC(C)=O)cc2)cc1,> 10,–
Cc1cc(-c2nc(OCC3CCNCC3)cnc2-c2ccc(CN)cc2)ccc1-c1ccoc1,10.6,Activity [4]: Non-Toxic; Activity [5]: Non-Toxic
NCc1ccc(-c2ncc(OCC3CCNCC3)nc2-c2ccc(-n3cc(CO)nn3)cc2)cc1,> 10,–
NCc1ccc(-c2ncc(OCC3CCNCC3)nc2-c2ccc(-c3ccoc3)cc2F)cc1,8.4,Activity [4]: Non-Toxic; Activity [5]: Non-Toxic
CN(C)Cc1ccc(-c2nc(OCC3CCNCC3)cnc2-c2cccnc2)cc1,9.9,–
NCc1ccc(-c2ncc(OCCC3CCNCC3)nc2-c2ccc(CN)cc2)cc1,> 10,–
c1cc(-c2ccc(-c3ncc(OCC4CCNCC4)nc3-c3ccc(-c4ccoc4)cc3)cc2)co1,1,–
CC(=O)OCc1ccc(-c2ncc(OCC3CCNCC3)nc2-c2ccc(COC(C)=O)cc2)cc1,> 10,–
NCc1ccc(-c2ncc(OCC3CCNCC3)nc2-c2cccc3[nH]cnc23)cc1,1.6,–
NCc1ccc(-c2ncc(OCC3CCNCC3)nc2-c2ccc(C(=O)N3CCCC3)cc2)cc1,13,Activity [4]: Non-Toxic; Activity [5]: Non-Toxic
CC(=O)NCc1ccc(-c2ncc(OCC3CCNCC3)nc2-c2ccc(CN)cc2)cc1,30,–
NCc1ccc(-c2ncc(OCC3CCNCC3)nc2-c2ccc(N3CCCCC3)cc2)cc1,> 10,Activity [4]: Non-Toxic; Activity [5]: Non-Toxic
NCc1ccc(-c2ncc(OC3CCNCC3)nc2-c2ccc(-c3ccoc3)cc2)cc1,1.6,–
NCc1ccc(-c2nc(OCCC3CCNCC3)cnc2-c2ccncc2)cc1,1.7,–
Cc1noc(C)c1-c1ccc(-c2nc(OCC3CCNCC3)cnc2-c2ccc(CN)cc2)cc1,> 10,–
NCc1ccc(-c2ncc(OCCN3CCNCC3)nc2-c2ccc(CN)cc2)cc1,> 10,–
NCc1ccc(-c2ccc(NCC3CCNCC3)nc2-c2ccc(CN)cc2)cc1,3.7,–

SMILES,IC50 [1] [µM],also measured
NCc1ccc(-c2ncc(OCC3CCNCC3)nc2-c2ccc(N3CCOCC3)cc2)cc1,> 10,Activity [4]: Non-Toxic; Activity [5]: Non-Toxic
NCc1ccc(-c2ncc(OCC3CCNCC3)nc2-c2ccc(C3CCNCC3)cc2)cc1,3.1,Activity [4]: Non-Toxic; Activity [5]: Non-Toxic
NCc1ccc(-c2ncc(OCCC3CCNCC3)nc2-c2ccc(-c3ccoc3)cc2)cc1,1.3,–
NCc1cccc(-c2ncc(OCC3CCNCC3)nc2-c2ccc(-c3ccoc3)cc2)c1,2.9,–
OCc1ccc(-c2ncc(OCC3CCNCC3)nc2-c2ccc(CO)cc2)cc1,0.51,–
NCc1ccc(-c2ncc(OCC3CCNCC3)nc2-c2ccc(CN)cc2)cc1,0.62,–
CNCCOc1cnc(-c2ccc(CN)cc2)c(-c2ccc(-c3ccoc3)cc2)n1,2.1,–
CN(C)Cc1ccc(-c2ncc(OCC3CCNCC3)nc2-c2ccc(-c3ccoc3)cc2)cc1,6.1,–
NCc1ccc(-c2ncc(OCC3CCNCC3)nc2-c2ccc(C(=O)N3CCOCC3)cc2)cc1,> 10,Activity [4]: Non-Toxic; Activity [5]: Non-Toxic
Ic1ccc(-c2ncc(OCCC3CCNCC3)nc2-c2ccc(I)cc2)cc1,4.7,IC50 [2]: 1.8 µM; IC50 [3]: 10.2 µM
NCc1ccc(-c2ncc(OCC3CCNCC3)nc2-c2ccc(N3CCCC3)cc2)cc1,2.5,Activity [4]: Non-Toxic; Activity [5]: Non-Toxic
NCc1ccc(-c2ncc(OCC3CCNCC3)nc2-c2ccc(C3CCOC3)cc2)cc1 (stereo not given),0.59,Activity [4]: Non-Toxic; Activity [5]: Non-Toxic
NCc1ccc(-c2ncc(OCC3CCNCC3)nc2-c2cccc(C3CCOC3)c2)cc1 (stereo not given),> 10,Activity [4]: Non-Toxic; Activity [5]: Non-Toxic
COc1cc(-c2nc(OCC3CCNCC3)cnc2-c2ccc(CN)cc2)ccc1-c1ccoc1,8,Activity [4]: Non-Toxic; Activity [5]: Non-Toxic
N#Cc1cc(-c2nc(OCC3CCNCC3)cnc2-c2ccc(CN)cc2)ccc1-c1ccoc1,1.8,Activity [4]: Non-Toxic; Activity [5]: Non-Toxic
NCc1ccc(-c2nc(OCCN3CCNCC3)cnc2-c2ccc(-c3ccoc3)cc2)cc1,1.8,–
NCc1ccc(-c2ncc(OCC3CCNCC3)nc2-c2ccc(-c3ccoc3)cc2CO)cc1,> 10,Activity [4]: Non-Toxic; Activity [5]: Non-Toxic
NCc1ccc(-c2nc(N)c(OCC3CCNCC3)nc2-c2ccc(CN)cc2)cc1,2.1,–
Cc1noc(C)c1-c1nc(OCC2CCNCC2)cnc1-c1ccc(CN)cc1,11.1,–
ONCc1ccc(-c2ncc(OCC3CCNCC3)nc2-c2ccc(-c3ccoc3)cc2)cc1,1.2,–
NCc1ccc(-c2cc(CNCC3CCNCC3)sc2-c2ccc(CN)cc2)cc1,10.7,IC50 [2]: > 50 µM
NCc1ccc(-c2ncc(OCC3CCNCC3)nc2-c2ccc(-c3ccncc3)cc2)cc1,26.5,IC50 [2]: > 50 µM; IC50 [3]: > 50 µM
COc1cc(-c2ccoc2)ccc1-c1nc(OCC2CCNCC2)cnc1-c1ccc(CN)cc1,1.9,Activity [4]: Non-Toxic; Activity [5]: Non-Toxic
COc1cc(-c2ncc(OCC3CCNCC3)nc2-c2ccc(-c3ccsc3)cc2)ccc1C(N)=O,4.7,–

SMILES,IC50 [1] [µM],also measured
CN(C)Cc1ccc(-c2ncc(OCC3CCNCC3)nc2-c2ccc(CN(C)C)cc2)cc1,0.39,–
Ic1ccc(-c2ncc(OCC3CCNCC3)nc2-c2ccc(I)cc2)cc1,0.52,–
CN(C)Cc1ccc(-c2nc(OCC3CCNCC3)cnc2-c2ccc(-c3ccoc3)cc2)cc1,1.8,–
Cc1cc(CN)ccc1-c1ncc(OCC2CCNCC2)nc1-c1ccc(-c2ccoc2)cc1,2.6,–
CC(Oc1cnc(-c2ccc(CN)cc2)c(-c2ccc(-c3ccoc3)cc2)n1)C1CCNCC1 (racemic),0.24,EC68 [6]: 1.2 µM
OCc1ccc(-c2ncc(OCCC3CCNCC3)nc2-c2ccc(CO)cc2)cc1,2.1,–
NCc1ccc(-c2nc(OCC3CCNCC3)cnc2-c2ccc(O)cc2)cc1,8.1,–
NCc1ccc(-c2ncc(NCC3CCNCC3)nc2C(=O)Nc2ccc(-c3ccoc3)cc2)cc1,1.1,–
NCc1ccc(-c2nc(OCC3CCNCC3)cnc2-c2ccc(-c3ccoc3)cc2)cc1,0.68,EC68 [6]: 1.2 µM
COc1cc(CN)ccc1-c1nc(OCC2CCNCC2)cnc1-c1ccncc1,3.5,–
NCc1ccc(-c2ncc(OCc3ccccc3)nc2-c2ccc(-c3ccoc3)cc2)cc1,3.2,–
NCc1ccc(-c2nc(OCC3CCNCC3)cnc2-c2ccncc2)cc1,0.32,–
NCc1ccc(-c2nc(N3CC[C@H](N)C3)c3nccn3c2-c2ccc(CN)cc2)cc1,19.3,–
Cc1cc(CN)ccc1-c1ncc(OCC2CCNCC2)nc1-c1ccc(CN)cc1C,2.1,IC50 [2]: 3.6 µM; IC50 [3]: 6.3 µM
NCc1ccc(-c2ncc(OCC3CCNCC3)nc2-c2ccc(-n3ccnn3)cc2)cc1,> 10,–
NCc1ccc(-c2ncc(OCC3CCNCC3)nc2-c2ccc(Oc3ccccc3)cc2)cc1,32.6,IC50 [2]: > 50 µM; IC50 [3]: > 50 µM
CN(C)Cc1ccc(-c2nc(OCC3CCNCC3)cnc2-c2ccc(O)cc2)cc1,20.5,–
NCc1ccc(-c2ncc(OCC3CCNCC3)nc2-c2ccc(C3=CCNCC3)cc2)cc1,2.9,Activity [4]: Non-Toxic; Activity [5]: Non-Toxic
NCc1ccc(-c2ncc(OCC3CCNCC3)nc2-c2ccc(C(=O)N3CCCCC3)cc2)cc1,3.5,Activity [4]: Non-Toxic; Activity [5]: Non-Toxic
NCc1ccc(-c2ncc(NCC3CCNCC3)nc2-c2ccc(-c3ccoc3)cc2F)cc1,2.3,–
NCc1ccc(-c2ncc(OCC3CCNCC3)nc2-c2ccc(C3CCCCC3)cc2)cc1,16.2,Activity [4]: Non-Toxic; Activity [5]: Non-Toxic
NCc1ccc(-c2ncc(OCC3CCNCC3)nc2-c2ccc(CN)c(F)c2)cc1,> 50,–
NCc1ccc(-c2nc(OCC3CCNCC3)c3nccn3c2-c2ccc(CN)cc2)cc1,9.3,–
Ic1ccc(-c2ncc(OCCCC3CCNCC3)nc2-c2ccc(I)cc2)cc1,> 10,–
